In the array DNA melting data of Ke et al. (doi:10.1101/2024.01.08.574731):

How the values were obtained:
[1] = melting temperature; fluorescence melt of hairpins on a sequencing array, two-state fit, raised by 9.35 °C to match UV melts; conditions: sodium 0.088 M
Outline: (§1)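 To match UV melts, fitted temperatures were raised by 9.35 °C. These fits were bootstrapped two-state models that gave melting temperature and folding enthalpy, combined by inverse variance over four replicates. The input was normalised Cy3 fluorescence of library hairpins with annealed Cy3 and quencher oligos on a sequenced MiSeq flow cell, imaged in 50 mM Na-HEPES pH 8.0, 25 mM NaCl in 2.5 °C steps up to 60 °C.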

[2] = folding enthalpy; higher = less favourable; fluorescence melt of hairpins on a sequencing array, two-state fit; conditions: sodium 0.088 M
Outline: as §1

Row | Sequence | Tm [1] | folding enthalpy [2]
1 | GATCCCACAGGGATC ((((((...)))))) | 67.1 °C | -33.1 kcal/mol
2 | GTGTTCGAAAGAAGACAC ((((((....)))..))) | 37.9 °C | -20.8 kcal/mol
3 | GCATTGCCGAAAGGCTGC (((..(((....)))))) | 46.5 °C | -14.8 kcal/mol
4 | GGTAGGTCGAAAGACACC (((..(((....)))))) | 35.3 °C | -16.5 kcal/mol
5 | GATCAACACTTGATC ((((((...)))))) | 40.5 °C | -31.6 kcal/mol
6 | GATCATGGAAACGTGATC (((((.(....).))))) | 46.5 °C | -31.7 kcal/mol
7 | GCGTCGCGAAAGCCAAGC ((.(.((....)).).)) | 48.1 °C | -20.1 kcal/mol
8 | GGCAAGGGAAACCTCGCC (((.(((....))).))) | 47.1 °C | -32 kcal/mol
9 | GCATTGCGAAAGCTTTGC (((..((....))..))) | 49.1 °C | -21.4 kcal/mol
10 | GATCTGCCCACAGATC ((((((....)))))) | 52.4 °C | -37 kcal/mol
11 | GATCGGGATTCCGATC ((((((....)))))) | 57.5 °C | -39.7 kcal/mol
12 | GAGGCGGGAAACCACCTC ((((.((....)).)))) | 49.1 °C | -36.9 kcal/mol
13 | GACGGTGCGAAAGCAGTC (((..(((....)))))) | 39.9 °C | -16.9 kcal/mol
14 | TGATTGAAAAATCA (((((....))))) | 27.4 °C | -10.1 kcal/mol
15 | GGCGGAGGAAACCCCACC ((.((.(....).)).)) | 29.6 °C | -20.2 kcal/mol
16 | CGCGTCGGAAACGAAGCG (((.(((....))).))) | 56.7 °C | -34 kcal/mol
17 | GCTACAGAAATGTAGC ((((((....)))))) | 55.4 °C | -33.1 kcal/mol
18 | GCGGCTTCCGC ((((...)))) | 57.8 °C | -25.9 kcal/mol
19 | GTGCCCGGAAACAGGCAC (((((.(....).))))) | 54.9 °C | -40.4 kcal/mol
20 | GCCAATGGAAACACTGGC ((((.((....)).)))) | 41.9 °C | -31.9 kcal/mol
21 | GGTCAAGGAAACTTGATC (.(((((....))))).) | 42.1 °C | -34.1 kcal/mol
22 | GTCGCTACGAAAGTAGAC (((..(((....)))))) | 33.3 °C | -14.6 kcal/mol
23 | GCCAAGCGAAAGCAAGGC (((..((....))..))) | 59.2 °C | -23.7 kcal/mol
24 | GCCCGGCGAAAGCAAGGC (((..((....))..))) | 59 °C | -18.6 kcal/mol

Row | Sequence | Tm [1] | folding enthalpy [2]
25 | GACGCCGCGAAAGCGGTC (((..(((....)))))) | 34.8 °C | -6.05 kcal/mol
26 | GATCTCGTCAGAGATC ((((((....)))))) | 68.5 °C | -37.5 kcal/mol
27 | GCCGTACGAAAGTAGGGC (((.(((....))).))) | 60.1 °C | -40.8 kcal/mol
28 | GATCCGCTTACGGATC ((((((....)))))) | 59 °C | -37.3 kcal/mol
29 | GGGGACGAAAGTCATCCC ((((((....)))..))) | 45.6 °C | -12.6 kcal/mol
30 | GTGCGCGAAAGCGTGCAC ((((((....)))..))) | 59.3 °C | -17.3 kcal/mol
31 | GCATGGTCGAAAGACTGC (((..(((....)))))) | 39.8 °C | -18.1 kcal/mol
32 | GACGCCGAAAGGCCGGTC ((((((....)))..))) | 42.6 °C | -15 kcal/mol
33 | GTGTGATCGAAAGATCAC (((..(((....)))))) | 66.7 °C | -14 kcal/mol
34 | CGTCACGGAAACGTCACG (((.(((....))).))) | 39.3 °C | -19.8 kcal/mol
35 | GCGTGACACGC ((((...)))) | 56.8 °C | -22.1 kcal/mol
36 | GTCGTCTCGAAAGAGGAC (((..(((....)))))) | 39 °C | -21.6 kcal/mol
37 | GGAGGCGGAAACGCTTCC (((.(((....))).))) | 55.2 °C | -36.9 kcal/mol
38 | GTGTTACGAAAGTACAC (((.(((....)))))) | 47.9 °C | -27 kcal/mol
39 | GGGATCGGAAACAATCCC (((((.(....).))))) | 40.6 °C | -30.9 kcal/mol
40 | GATCCACCTTGGATC ((((((...)))))) | 51.2 °C | -31.7 kcal/mol
41 | GCTTTCGGAAACGAGAGC (((.(((....))).))) | 49.1 °C | -47 kcal/mol
42 | GATCGGGTTCCGATC ((((((...)))))) | 56.8 °C | -39.1 kcal/mol
43 | GCAAAGCGAAAGCTTGGC ((.((((....)))).)) | 62.9 °C | -38.7 kcal/mol
44 | GATCTCATGAGAGATC ((((((....)))))) | 54.2 °C | -32 kcal/mol
45 | GGCTATCCGAAAGGAGCC (((..(((....)))))) | 47.1 °C | -27.3 kcal/mol
46 | GTAATCGGAAACGGTTAC ((((.((....)).)))) | 46.7 °C | -33.2 kcal/mol
47 | GTGTTTACGAAAGTACAC (((..(((....)))))) | 36.7 °C | -25 kcal/mol
48 | GCACCGCGAAAGCAATGC (((..((....))..))) | 27.3 °C | -8.2 kcal/mol

Row | Sequence | Tm [1] | folding enthalpy [2]
49 | GCGAAATTTCGC ((((....)))) | 51.7 °C | -42.6 kcal/mol
50 | GGGGGTGGAAACACCCTC (.(((((....))))).) | 64.5 °C | -16.7 kcal/mol
51 | GAGCGTACGAAAGTACTC (((..(((....)))))) | 27 °C | -13.4 kcal/mol
52 | GCCTCTGGAAACGGAGGC (((((.(....).))))) | 57.5 °C | -40.7 kcal/mol
53 | GATCCAACGTGGATC ((((((...)))))) | 49.2 °C | -31.9 kcal/mol
54 | GCAACGCGAAAGCGGCGC ((..(((....)))..)) | 66.7 °C | -26.6 kcal/mol
55 | GCGGCCGAAAGGCCTCGC ((((((....)))..))) | 56.2 °C | -12.5 kcal/mol
56 | GGAGGTGGAAACATCTCC ((((.((....)).)))) | 49.1 °C | -44.1 kcal/mol
57 | GAAGGTGGAAACGTCTTC ((((..(....)..)))) | 36.2 °C | -33 kcal/mol
58 | GGGAGGGGAAACCCTCTC (.(((((....))))).) | 52.2 °C | -20.2 kcal/mol
59 | GCGGTTCCCGC ((((...)))) | 67.5 °C | -22.1 kcal/mol
60 | GATCCATTTATGGATC ((((((....)))))) | 60.8 °C | -44.2 kcal/mol
61 | GATCGTCCACACGATC ((((((....)))))) | 53.9 °C | -34.7 kcal/mol
62 | GATCCCCCCCGGGATC ((((((....)))))) | 57.2 °C | -38.5 kcal/mol
63 | GATCAAATTTTGATC ((((((...)))))) | 43 °C | -31.4 kcal/mol
64 | GATCCTAGAAGGATC ((((((...)))))) | 53.4 °C | -40.9 kcal/mol
65 | GATCACTGCGTGATC ((((((...)))))) | 61 °C | -26.3 kcal/mol
66 | GCTATCGGAAACGGTAGC ((((.((....)).)))) | 51.8 °C | -38 kcal/mol
67 | GCTAAAGGAAACTTTAGC (((((((....))))))) | 53.7 °C | -37.4 kcal/mol
68 | GGAGCAGGAAACCGCTCC (((((.(....).))))) | 55.2 °C | -34.1 kcal/mol
69 | GACAGAACGAAAGTTGTC (((..(((....)))))) | 36.8 °C | -28.2 kcal/mol
70 | GCGGACGACCGC ((((....)))) | 53.8 °C | -24.6 kcal/mol
71 | GTTCACGAAAGTGGCAAC ((((((....)))..))) | 31.4 °C | -8.43 kcal/mol
72 | GATCAGTAACCTGATC ((((((....)))))) | 47.4 °C | -27.6 kcal/mol

Row | Sequence | Tm [1] | folding enthalpy [2]
73 | GCCCTCGAAAGAGGGGGC ((((((....)))..))) | 68.4 °C | -15.1 kcal/mol
74 | GCTTTGCGAAAGCATTGC ((..(((....)))..)) | 40.9 °C | -19.3 kcal/mol
75 | GCGAACGCTCGC ((((....)))) | 59.6 °C | -12.2 kcal/mol
76 | CGGCCCGGAAACGGTCCG (((.(((....))).))) | 55.3 °C | -45.1 kcal/mol
77 | GCCGCCGAAAGGCTGGGC ((((((....)))..))) | 64.8 °C | -20.4 kcal/mol
78 | GCTAGTGGAAACGTTAGC ((((..(....)..)))) | 36.4 °C | -20.1 kcal/mol
79 | GAGTCCCGAAAGGGCTC (((.(((....)))))) | 59.5 °C | -25.5 kcal/mol
80 | GCGGCGTCCCGC ((((....)))) | 56.7 °C | -14.5 kcal/mol
81 | GTCTACGAAAGTAGCGAC ((((((....)))..))) | 47 °C | -17.6 kcal/mol
82 | GCCCGCCGAAAGGCCGGC (((.(((....))).))) | 64.8 °C | -19.4 kcal/mol
83 | GAATTACGAAAGTACTTC (((.(((....))).))) | 32.5 °C | -20.1 kcal/mol
84 | GGCAGCGGAAACGTTGCC ((((.((....)).)))) | 61.2 °C | -40.4 kcal/mol
85 | GATATTGCGAAAGCAATC (((..(((....)))))) | 35.4 °C | -8.38 kcal/mol
86 | GATCCCATTCGGGATC ((((((....)))))) | 62.1 °C | -38.7 kcal/mol
87 | GCCACCGAAAGGTTGGC ((((((....))).))) | 60.5 °C | -33.9 kcal/mol
88 | CTAACTGAAAAGTTAG ((((((....)))))) | 45.9 °C | -23.3 kcal/mol
89 | GTTATCGCGAAAGCGAAC (((..(((....)))))) | 29.8 °C | -7.39 kcal/mol
90 | GTTTCGGGAAACTGAAGC (.(((.(....).))).) | 37.9 °C | -11.2 kcal/mol
91 | GACATGACGAAAGTCGTC (((..(((....)))))) | 41.6 °C | -10.3 kcal/mol
92 | GCGAAGACGAAAGTCCGC (((..(((....)))))) | 52.4 °C | -31.9 kcal/mol
93 | GCTACTGGAAACAGTGGC ((.((((....)))).)) | 51.7 °C | -38.3 kcal/mol
